The subject of data set [1] is HeLa. As to the kind of experiment: Modulation of Galphai in forskolin-stimulated human HeLa cells assessed as adenylyl cyclase mediated decrease in cAMP level at 2.5 to 10 uM incubated for 30 mins by BRET analysis relative to control. The data set is classed as cell-based. The settings on record: dose 2.5-10 µM. Put shortly:
(§1)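 HeLa cells in DMEM/10% FBS transfected with Gαi(C351I) or pcDNA plus modified CAMYEL cAMP BRET sensor; replated 40K/well; peptide (10, 5, 2.5 μM final, assay buffer pH 8.0) 30 min RT; 100 μM IBMX + 10 μM CTZ added, luminescence 7 min; then Fsk, BRET 15 min; AUC normalized to no-peptide; triplicates.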
A general note: Cyclic AMP is a second messenger, typically raised through Gs and lowered through Gi signalling.

Data set [2] concerns HeLa. As to the kind of experiment: Cytotoxicity against human HeLa cells assessed as reduction in cell viability upto 80 uM incubated for overnight by MTT assay. The class given is toxicity, cell-based. (In general: Tetrazolium assays rely on reduction of a dye to a coloured formazan, in cell work by metabolically active cells.)
Data set [3] concerns the target T1, Guanine nucleotide-binding protein G(i) subunit alpha-1 (Homo sapiens, UniProt P63096). The experiment in a line: Binding affinity to N-terminal 6His-tagged GDP-bound Galphai1 (unknown origin) expressed in Escherichia coli BL21 (DE3) assessed as dissociation constant by SPR analysis. The method, boiled down:
(§2)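 SPR: Gαi1 loaded with GDP or GMPPNP immobilized on sensor chip by amine coupling; peptides flowed over at varying concentrations; KD determined. Reverse orientation (peptide immobilized, protein flowed) also run.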

Data set [4] deals with HeLa. As to the kind of experiment: Modulation of Galphai in human HeLa cells assessed as hetero-trimer reassociation by measuring effect on total Akt level at 2.5 uM incubated for 30 mins by immunoblotting analysis. The class given is cell-based. (In general: Immunoblotting shows a protein as a band on a membrane.)
Data set [5] relates to HeLa. As to the kind of experiment: Modulation of Galphai in human HeLa cells assessed as increase in cAMP level at 2.5 uM incubated for 30 mins followed by forskolin stimulation measured after 30 mins by TR-FRET analysis relative to control. The data set is classed as cell-based. The settings on record: filed as modulator, time 60.0 min. The method, boiled down: (§3)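 Endpoint intracellular cAMP by TR-FRET (LANCE Ultra cAMP kit) in HeLa cells incubated with a range of peptide concentrations, then Fsk-stimulated or unstimulated; cAMP quantified against a cAMP standard curve.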

Data set [6] in a line: Stability in human plasma at 1 mM measured upto 180 mins by HPLC analysis. The class given is ADME, cell-free. The settings on record: 3 h, 1000 µM.
Data set [7] is described as follows: Modulation of Galphai in human HeLa cells assessed as increase in cAMP level incubated for 30 mins followed by forskolin stimulation measured after 30 mins by TR-FRET analysis. The class given is cell-based. As to conditions: 0.5 h. Put shortly:
as §3

The subject of data set [8] is HeLa. The experiment in a line: Modulation of Galphai in human HeLa cells assessed as hetero-trimer reassociation by measuring effect on phosphorylated ERK level at 2.5 uM incubated for 30 mins by immunoblotting analysis. The data set is classed as cell-based.
For data set [9], the system named is HeLa. As to the kind of experiment: Modulation of Galphai in human HeLa cells assessed as hetero-trimer reassociation by measuring effect on phosphorylated Akt level at 2.5 uM incubated for 30 mins by immunoblotting analysis. The data set is classed as cell-based.
Data set [10] concerns NG108-15. As to the kind of experiment: Modulation of Galphai in forskolin-stimulated NG108-15 cell membrane expressing human beta2-AR co-expressing […] receptor assessed as increase in cAMP level at 10 uM relative to control. The class given is cell membranes. The method, boiled down: (§4)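 Cell-free AC assay on membranes from NG108–15 hybrid cells stably expressing human β2-AR; peptides 10 μM; cAMP production stimulated with Fsk or Fsk + DADLE; read by ELISA; values as percent of untreated control; n = 3, SD.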

Data set [11] has as its system HeLa. As to the kind of experiment: Modulation of Galphai in human HeLa cells assessed as hetero-trimer reassociation by measuring effect on total ERK level at 2.5 uM incubated for 30 mins by immunoblotting analysis. The data set is classed as cell-based.
Data set [12] relates to HeLa. The experiment in a line: Modulation of Galphai in human HeLa cells assessed as hetero-trimer reassociation by measuring decrease in free Galphai monomer level at 2.5 uM incubated for 30 mins by BRET analysis. The data set is classed as cell-based. The settings on record: filed as modulator. Put shortly: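 Gβγ release BRET: HeLa cells transfected with Venus-Gβ, Gγ and Rluc8-Gαi (500 ng each); peptide 2.5 μM 30 min RT; CTZ 10 μM added; BRET ratio from emission scan, AUC normalized to no-peptide; n = 3, S.E.M.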

Data set [13] concerns HeLa. As to the kind of experiment: Modulation of Galphai in isoproterenol-stimulated human HeLa cells assessed as effect on cAMP level at 2.5 to 5 uM incubated for 30 mins by BRET analysis relative to control. The settings on record: dose 2.5-5 µM. The class given is cell-based. Put shortly: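 CAMYEL BRET in HeLa cells transfected with β2-AR plus modified CAMYEL; peptide (10, 5, 2.5 μM final) 30 min RT in pH 8.0 assay buffer; IBMX 100 μM + CTZ 10 μM, 7 min read; isoproterenol added, BRET 15 min; AUC normalized to untreated; triplicates.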

The test system of data set [14] is NG108-15. As to the kind of experiment: Modulation of Galphai in forskolin/DADLE-stimulated NG108-15 cell membrane expressing human beta2-AR co-expressing mu-opioid receptor assessed as increase in cAMP level at 10 uM relative to control. The data set is classed as cell membranes. Put shortly:
as §4

Data set [15] has as its system HeLa. As to the kind of experiment: Modulation of Galphai in human HeLa cells assessed as hetero-trimer reassociation by measuring decrease in free G-beta/gamma dimer level at 2.5 uM incubated for 30 mins by BRET analysis. The data set is classed as cell-based. The settings on record: filed as modulator. The method, boiled down: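 Free Gβγ BRET using Rluc-fused GRK3ct as biosensor in HeLa cells; 30 min incubation with 2.5 μM peptide or none; BRET signal normalized to untreated; n = 3, S.E.M., one-way ANOVA.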

Data set [16] relates to HeLa. As to the kind of experiment: Modulation of Galphai in forskolin-stimulated human HeLa cells assessed as adenylyl cyclase mediated increase in cAMP level at 2.5 uM incubated for 30 mins by BRET analysis relative to control. The class given is cell-based. The method, boiled down:
as §1

Data set [17] deals with NG108-15. The experiment in a line: Modulation of Galphai in DADLE/forskolin-stimulated NG108-15 cell membrane expressing human beta2-AR co-expressing […] receptor assessed as decrease in cAMP level at 10 uM relative to control. The class given is cell membranes. On the set-up: scale not given: the % may be the effect or the level left. The method, boiled down: as §4

Data set [18] deals with T1, Guanine nucleotide-binding protein G(i) subunit alpha-1. The experiment in a line: Binding affinity to N-terminal 6His-tagged GMPPNP-bound Galphai1 (unknown origin) expressed in Escherichia coli BL21 (DE3) assessed as dissociation constant by SPR analysis. The method, boiled down: as §2

The source of these data is ChEMBL document CHEMBL5321273, “Bicyclic Peptide Library Screening for the Identification of Gαi Protein Modulators” (J Med Chem, 2023).

Activity calls are given as the source filed them. The calls are words filed in the database; no cut-off is given here.

T1 sequence (P63096 whole entry): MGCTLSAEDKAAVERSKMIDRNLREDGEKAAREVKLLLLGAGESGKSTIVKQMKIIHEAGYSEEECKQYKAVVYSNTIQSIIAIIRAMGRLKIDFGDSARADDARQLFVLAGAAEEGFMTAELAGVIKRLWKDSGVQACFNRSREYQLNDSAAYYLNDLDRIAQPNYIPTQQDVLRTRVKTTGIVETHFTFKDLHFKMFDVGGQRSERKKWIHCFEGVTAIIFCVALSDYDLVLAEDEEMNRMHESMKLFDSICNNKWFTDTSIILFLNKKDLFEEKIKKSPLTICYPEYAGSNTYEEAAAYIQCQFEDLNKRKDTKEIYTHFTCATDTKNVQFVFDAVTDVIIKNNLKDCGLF

As usually defined, the Kd is the equilibrium constant for the complex coming apart. Take `N=C(N)NCCC[C@@H]1NC(=O)CNC(=O)[C@H](CO)NC(=O)c2cc3cc(c2)C(=O)NC[C@@H](C(=O)N[C@@H](CCCCN)C(N)=O)NC(=O)[C@@H](Cc2cccc4ccccc24)NC(=O)[C@H](Cc2ccc(O)cc2)NC(=O)[C@@H](CCCCN)NC(=O)[C@@H](Cc2cccc4ccccc24)NC(=O)[C@H](CCCNC3=O)NC1=O`: the result in [1] (filed as modulator) was Active. In addition, the Activity result in [2] was “Non-Toxic”. Further, in data set [3], the dissociation constant Kd was found to be 24.7 µM.

For orientation: IC50 means the concentration at which inhibition is half-maximal. For `CC[C@H](C)[C@@H]1NC(=O)[C@@H](Cc2cccc3ccccc23)NC(=O)c2cc3cc(c2)C(=O)NC[C@@H](C(=O)N[C@@H](CCCCN)C(N)=O)NC(=O)[C@@H](C)NC(=O)[C@@H](Cc2ccccc2)NC(=O)[C@H](CCCNC(=N)N)NC(=O)[C@H](C)NC(=O)[C@@H](CCCNC3=O)NC(=O)[C@@H](C(C)C)NC(=O)[C@@H](Cc2ccccc2)NC1=O`, the result in data set [4], in data set [8], in [9], in data set [11] and in [13] was inactive. The result in data set [5], in data set [12] and in data set [15] was Active. The Stability result in data set [6] is “Stable”. Moreover, the 50% inhibitory concentration (IC50) in data set [7] is 6.92 µM. Further, the Activity in data set [10] is 30%; in [14] (in the assay text read “delta-opioid receptor” for “mu-opioid receptor”), 30%; in data set [2], “Non-Toxic”; in data set [16], 10%. Besides, the Kd in data set [3] was determined as 25.5 µM.

Regarding `CC[C@H](C)[C@@H]1NC(=O)c2cc3cc(c2)C(=O)NC[C@@H](C(=O)N[C@@H](CCCCN)C(N)=O)NC(=O)[C@H](Cc2c[nH]c4ccccc24)NC(=O)[C@@H](Cc2ccc4ccccc4c2)NC(=O)[C@@H](C(C)C)NC(=O)[C@H](CCCNC3=O)NC(=O)[C@@H](CC(N)=O)NC(=O)[C@@H](CC(C)C)NC1=O`, the outcome in [1], in data set [10], in [14], in [3], in data set [17] and in [16] was inactive. The Activity result in data set [2] is “Non-Toxic”.

Consider `NCCCC[C@H](NC(=O)[C@@H]1CNC(=O)c2cc3cc(c2)C(=O)N[C@H](Cc2cccc4ccccc24)C(=O)N[C@H](Cc2ccccc2)C(=O)N2CCC[C@@H]2C(=O)N[C@@H](CCCNC3=O)C(=O)N2CCC[C@@H]2C(=O)N[C@H](CCCCN)C(=O)N2CCC[C@@H]2C(=O)N[C@@H](Cc2ccc(O)cc2)C(=O)N1)C(N)=O`, for which the outcome in [1] (filed as modulator) was Active. For the same compound, the result in [13] was inactive. Besides, the Kd in data set [18] is 0.71 µM; in data set [3] it was 5 µM. Besides, the Activity entry in [2] is “Non-Toxic”; in data set [17] (filed as modulator) it was 40%.
